EBI2 antag = antagonists of human EBI2 receptor; P32249; EBI2 beta-arrestin recruitment, luminescence, 7a,25-OHC stimulated; inhibition, % at 5 µM; actives 0.81% (n = 360,000); AID 651636; in the data active means inhibition above about 38%;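 further: enzyme fragment complementation signal reports receptor beta-arrestin coupling in cells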
Target sequence (P32249 whole entry, looked up, the tested form may be a part): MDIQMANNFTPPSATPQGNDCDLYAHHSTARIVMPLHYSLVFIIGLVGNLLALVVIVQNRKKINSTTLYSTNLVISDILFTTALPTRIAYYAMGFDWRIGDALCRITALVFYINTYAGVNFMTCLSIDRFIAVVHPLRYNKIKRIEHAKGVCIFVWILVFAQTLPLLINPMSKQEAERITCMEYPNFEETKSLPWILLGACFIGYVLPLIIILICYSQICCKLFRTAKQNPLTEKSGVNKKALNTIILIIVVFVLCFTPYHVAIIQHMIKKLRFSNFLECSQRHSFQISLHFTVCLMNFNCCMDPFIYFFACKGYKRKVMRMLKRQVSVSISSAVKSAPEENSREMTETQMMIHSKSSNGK
CXCR6 inh = inhibitors of human CXCR6 receptor. CHO-K1 PathHunter CXCR6 beta-arrestin, luminescence. AID 602244. inhibition, % at 20 µM. actives 0.36% (n = 360,000); in the data active means inhibition above about 34%, passing the limit was not always enough;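 further: antagonist mode with CXCL16 agonist at 10 nM final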
CCR6 antag = CCR6 (human) receptor antagonism | inhibition, % at 20 µM | CHO-K1 CCR6 PathHunter beta-arrestin, luminescence, CCL20-stimulated | actives 0.49% (n = 340,000) | P51684;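 active means compounds whose inhibition of the agonist-driven luminescence signal at 20 µM reaches about 50%, limit read from the data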;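 further: cells stimulated with CCL20 at 14 nM final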
APJ agonist = agonists of human APJ apelin receptor; CHO-K1 APJ PathHunter beta-arrestin, luminescence; 0% DMSO wells, 100% apelin; activation, % at 20 µM; actives 0.11% (n = 330,000); P35414; AID 2520;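 active means activation more than six SD over the plate average, tested at 20 µM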
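Material: engineered CHO-K1 APJ arrestin reporter cells; amount: 1000 CHO-K1 reporter cells seeded per well; incubation: compound stimulation 90 min at 25 °C, detection 60 min; signal: luminescent beta-gal fragment complementation, chemiluminescent substrate; read-out basis: APJ agonist activity; controls: DMSO-only wells as negative, 10 nM Apelin-13 as positive control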
APJ antag = antagonists of human APJ apelin receptor. P35414. CHO-K1 APJ beta-arrestin complementation, luminescence. inhibition, % at 20 µM. actives 0.32% (n = 330,000);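 active means inhibition above about 40% at 20 µM, limit read from the data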;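 further: cells challenged with 10 nM apelin-13 agonist together with compound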
EBI2 conf = confirmation of human EBI2 receptor antagonists; AID 651997; shares compounds with EBI2 antag; actives 29% (n = 2,400); EBI2 beta-arrestin luminescence, 7a,25-OHC antagonism; inhibition, % at 5 µM;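 active means inhibition of at least 50%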
EBI2 ag = activates EBI2, counter-screen for EBI2 antagonists | shares compounds with EBI2 antag | EBI2-expressing cells, agonist mode, luminescence, 60 min; 0% vehicle, 100% 7α,25-dihydroxycholesterol control | activation, % at 5 µM | 2,400 tested, under 10 active;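 active means activation of at least 50%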
bGal counter = counter-screen for EBI2 antagonists: E. coli beta-galactosidase inhibition; shares compounds with EBI2 antag; purified beta-galactosidase, luminescent Galacton Star, 15 min; inhibition, % at 5 µM; actives 1% (n = 2,400); AID 652176;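 active means replicate-average signal at least 3 plate SD below neutral wells, shown as high inhibition, flagging enzyme-inhibiting false positives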;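 further: higher means stronger loss of beta-gal luminescence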
Numbers stand for hits. Hits are enriched below; roughly 1.5% of the tested compounds scored in any of these assays.

How did COc1ccc(NC(C)=O)cc1S(=O)(=O)N1CCN(Cc2cccs2)CC1 do in these assays?
EBI2 antag: inactive; CXCR6 inh: inactive; CCR6 antag: inactive; APJ agonist: inactive; APJ antag: inactive

What do the screens show for `Oc1ccc(C[C@H]2CNC(=S)N2CC2CCCN2C[C@H](Cc2ccc(O)cc2)N2C[C@H](Cc3ccccc3)N(CCc3ccccc3)C2=S)cc1` (stereo partly specified)?
EBI2 antag: 42; CXCR6 inh: inactive; CCR6 antag: inactive; EBI2 conf: inactive; EBI2 ag: inactive; bGal counter: inactive

Results for COc1cc2c(cc1OC)C(c1ccccc1[N+](=O)[O-])=NCC2 ?
EBI2 antag: inactive; CXCR6 inh: inactive

How did CC(=O)Nc1cccc(/C(C)=N/NC(=O)c2ccc(CN3CCOCC3)cc2)c1 do in these assays?
EBI2 antag: inactive; CXCR6 inh: inactive; CCR6 antag: inactive; APJ agonist: inactive; APJ antag: inactive

Results for O=C(COc1ccc(Cl)cc1)Nc1ccc(N2CCN(C(=O)c3ccco3)CC2)cc1 ?
EBI2 antag: 54.1; CXCR6 inh: inactive; CCR6 antag: inactive; APJ agonist: inactive; APJ antag: inactive; EBI2 conf: inactive; EBI2 ag: inactive; bGal counter: inactive

What do the screens show for `C#CCNC(=O)C[C@@H]1C[C@@]2(C(=O)OCC)CCCC=C2N(Cc2ccc(Cl)cc2Cl)C1=O`?
EBI2 antag: inactive; CXCR6 inh: inactive

Results for CC(C)c1ccc(NC(=S)Nc2cccc3ccccc23)cc1 ?
EBI2 antag: 44; CXCR6 inh: inactive; CCR6 antag: inactive; APJ agonist: inactive; APJ antag: inactive; EBI2 conf: inactive; EBI2 ag: inactive; bGal counter: inactive

What do the screens show for `CN1N=C(c2ccc(Cl)cc2)CC(c2ccc(Cl)cc2)C1=O` (stereo unspecified)?
EBI2 antag: inactive; CXCR6 inh: inactive; CCR6 antag: inactive; APJ agonist: inactive; APJ antag: inactive

What do the screens show for `C[C@H]1CCC[C@]2(O[C@H](CCO)C[C@@H](O)[C@@H]2O)O1`?
EBI2 antag: inactive; CXCR6 inh: inactive; CCR6 antag: inactive; APJ agonist: inactive; APJ antag: inactive

How did Cc1cccc(OCC(=O)NC2CCCc3ccccc32)c1C (stereo unspecified) do in these assays?
EBI2 antag: 57; CXCR6 inh: inactive; CCR6 antag: inactive; APJ agonist: inactive; APJ antag: inactive; EBI2 conf: 58; EBI2 ag: inactive; bGal counter: inactive

What do the screens show for `O=C(/C=C/c1cccc(F)c1)N1CCN(c2ncccn2)CC1`?
EBI2 antag: 90; CXCR6 inh: inactive; CCR6 antag: inactive; APJ agonist: inactive; APJ antag: inactive; EBI2 conf: 69; EBI2 ag: inactive; bGal counter: inactive

What do the screens show for `O=C(/C=C/c1cccs1)N1CCC2(CC1)Oc1ccc(Cl)cc1C(=O)C21CC(c2cccnc2)=NO1` (stereo unspecified)?
EBI2 antag: 66; CXCR6 inh: inactive; CCR6 antag: inactive; APJ agonist: inactive; APJ antag: inactive; EBI2 conf: inactive; EBI2 ag: inactive; bGal counter: inactive

What do the screens show for `Cc1ccc(S(C)(=O)=O)cc1C(=O)N1CC(C(N)=O)Oc2ccccc21` (stereo unspecified)?
EBI2 antag: inactive; CXCR6 inh: inactive; CCR6 antag: inactive; APJ agonist: inactive; APJ antag: inactive

How did COc1ccc(-c2cc(C(=O)N3CCN(c4ccccc4OC)CC3)no2)cc1 do in these assays?
EBI2 antag: 68; CXCR6 inh: inactive; CCR6 antag: inactive; APJ agonist: inactive; APJ antag: inactive; EBI2 conf: inactive; EBI2 ag: inactive; bGal counter: inactive

Results for C=CC[C@@H](CC(=O)N(CCO)Cc1ccccc1)C(=O)NC[C@@H](OC(=O)[C@@H](CC=C)Cc1ccc(F)cc1)c1ccccc1 ?
EBI2 antag: inactive; CXCR6 inh: inactive; CCR6 antag: inactive; APJ agonist: inactive; APJ antag: inactive

How did Cc1ccc(C2CCN(C(=O)Nc3ccccc3)C2)cc1 (stereo unspecified) do in these assays?
EBI2 antag: 60; CXCR6 inh: inactive; CCR6 antag: inactive; APJ agonist: inactive; APJ antag: inactive; EBI2 conf: inactive; EBI2 ag: inactive; bGal counter: inactive

What do the screens show for `COc1cc(/C=C(/C#N)C(=O)Nc2ccc(C)cc2)ccc1Oc1nc(Cl)ncc1F`?
EBI2 antag: 49; CXCR6 inh: inactive; CCR6 antag: inactive; APJ agonist: inactive; APJ antag: inactive; EBI2 conf: inactive; EBI2 ag: inactive; bGal counter: inactive

Results for COc1ccccc1C1CCN(C(=O)c2ccc(Cl)cc2)CC1 ?
EBI2 antag: 88; CXCR6 inh: inactive; CCR6 antag: inactive; APJ agonist: inactive; APJ antag: inactive; EBI2 conf: 70; EBI2 ag: inactive; bGal counter: inactive

Results for CC1(C(=O)Nc2cccc3ncccc23)CCN1C(=O)Cc1ccc(-c2ccccc2)cc1 (stereo unspecified) ?
EBI2 antag: 69; CXCR6 inh: inactive; EBI2 conf: inactive; EBI2 ag: inactive; bGal counter: inactive

How did COc1ccc(-c2ccc(CN3C(C(C)C)C(=O)N(Cc4cn(CC5CCCCC5)nn4)CCS3(=O)=O)cc2)cc1OC (stereo unspecified) do in these assays?
EBI2 antag: 44; CXCR6 inh: inactive; EBI2 conf: inactive; EBI2 ag: inactive; bGal counter: inactive

Results for CCC(=O)NCCc1c[nH]c2ccccc12 ?
EBI2 antag: inactive; CXCR6 inh: inactive; CCR6 antag: inactive; APJ agonist: inactive; APJ antag: inactive

How did O=C(Nc1ccc(Oc2ccccc2)nc1)C1CCCCN1Cc1cccc(O)c1 (stereo unspecified) do in these assays?
EBI2 antag: 92.7; CXCR6 inh: inactive; CCR6 antag: inactive; APJ agonist: inactive; APJ antag: inactive; EBI2 conf: 73.6; EBI2 ag: inactive; bGal counter: inactive

How did CC(=O)Nc1cccc(NC(=O)c2cc(-c3cccnc3)nc3ccc(Br)cc23)c1 do in these assays?
EBI2 antag: inactive; CXCR6 inh: inactive; CCR6 antag: inactive; APJ agonist: inactive; APJ antag: inactive
